The target of experiment [1] is T1, Delta-type opioid receptor (Rattus norvegicus, UniProt P33533). The experiment in a line: Affinity against the Opioid receptor delta 1.
Experiment [2] has as its system Mus musculus. The experiment in a line: Compound was tested for analgesic activity in mouse using mouse writhing test following subcutaneous administration. It is filed as functional. For orientation: Writhing tests count abdominal constrictions after an irritant is injected.
The subject of experiment [3] is Mus musculus. The experiment in a line: Compound was tested for analgesic activity in mouse using mouse writhing test after sc administration of compound. Type of experiment: functional.
Experiment [4] relates to Mus musculus. Kind of experiment: Analgesic antagonistic activity in mice using morphine(56.07 umol/kg) induced Straub-tail test after sc administration. It is filed as functional. The method, boiled down: (§1)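 Mice got the test substance, N-allylnormorphine reference, or diluent sc, then immediately 56.07 µmol/kg morphine sulfate sc. The number of mice showing a Straub-tail reaction (tail raised above 45°) was recorded 15–25 min after treatment.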

The target of experiment [5] is T1, Delta-type opioid receptor. Kind of experiment: Opioid receptor affinity against the Opioid receptor delta 1 by using the curve-fitting program LIGAND.
In experiment [6] the target is T2, Mu-type opioid receptor (Rattus norvegicus, UniProt P33535). The experiment in a line: (§2) Opioid receptor mu 1 affinity against the receptor site model site 1 (mu1) by using the curve-fitting program LIGAND. The method, boiled down: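 Rat whole-brain homogenate, preincubated 37 °C 1 h, resuspended in Tris pH 7.7 (with 100 mM NaCl when appropriate) at 6.7 mg tissue/mL. […] Triplicate tubes, 25 °C 45 min, then filtration. Self- and cross-competition data were fitted together by multisite LIGAND analysis for site affinities. Values are averages of at least two experiments.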

The target in experiment [7] is Opioid receptor (Rattus norvegicus, UniProt P33533+P34975+P33535). Kind of experiment: Opioid receptor affinity against the receptor site model site 5 by using the curve-fitting program LIGAND. Type of experiment: protein assay.
Experiment [8] deals with Mus musculus. Kind of experiment: Compound was tested for analgesic potency using writhing test in mouse after sc administration of compound. It is filed as functional.
Experiment [9] has as its target Kappa-type opioid receptor (Rattus norvegicus, UniProt P34975). Kind of experiment: Opioid receptor affinity against Opioid receptor kappa 1 by using the curve-fitting program LIGAND.
For experiment [10], the target named is T2, Mu-type opioid receptor. The experiment in a line: Mu2 opioid receptor affinity against the receptor site model site 2 (mu2) by using the curve-fitting program LIGAND.
The subject of experiment [11] is Mus musculus. Kind of experiment: Compound was tested for narcotic antagonist potency using tail flick test in mouse after sc administration of compound. It is filed as functional.
Experiment [12] addresses T2, Mu-type opioid receptor. The description is as §2. The source holds these as a separate data set.
Experiment [13] relates to Mus musculus. The experiment in a line: Compound was tested for narcotic antagonist potency using tail flick test in mouse after sc administration of compound; no significant antagonist activity up to dose of 240-300 umol/kg. It is filed as functional, organism-based. In general terms: In hot-plate and tail-flick tests a longer latency is read as antinociception.
Experiment [14] has as its system Mus musculus. Kind of experiment: Compound was tested for narcotic antagonist potency using tail flick test in mouse after sc administration of compound; No significant antagonist activity up to dose of 240-300 umol/kg. It is filed as functional, organism-based.
For experiment [15], the system named is Mus musculus. Kind of experiment: Analgesic antagonistic activity in mice using morphine(56.07 umol/kg) induced Straub-tail test after sc administration; No antagonist activity up to 846 umol/ kg. It is filed as functional, organism-based. The method, boiled down: as §1
Experiment [16] relates to Mus musculus. The experiment in a line: Compound was tested for narcotic antagonist potency using tail flick test in mouse following subcutaneous administration. It is filed as functional. The conditions noted are these: sc.
The mark [17] stands for this setting: Mus musculus, sc, read-out: ED50.

Where a name gives a salt, the structure may show the parent alone. Activity calls are given as the source filed them. The rule behind the calls is not given here.

Kappa-type opioid receptor, sequence (P34975 whole entry): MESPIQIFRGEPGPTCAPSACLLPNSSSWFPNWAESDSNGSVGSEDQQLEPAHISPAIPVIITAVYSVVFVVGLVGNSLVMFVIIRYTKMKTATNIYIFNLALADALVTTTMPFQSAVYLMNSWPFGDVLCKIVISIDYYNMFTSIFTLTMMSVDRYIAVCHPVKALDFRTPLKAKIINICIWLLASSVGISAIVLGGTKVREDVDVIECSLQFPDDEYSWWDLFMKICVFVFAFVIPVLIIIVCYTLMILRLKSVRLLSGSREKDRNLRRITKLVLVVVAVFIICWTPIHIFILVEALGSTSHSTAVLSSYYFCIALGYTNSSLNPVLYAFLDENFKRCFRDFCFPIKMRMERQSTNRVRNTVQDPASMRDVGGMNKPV
T2 sequence (P33535 whole entry): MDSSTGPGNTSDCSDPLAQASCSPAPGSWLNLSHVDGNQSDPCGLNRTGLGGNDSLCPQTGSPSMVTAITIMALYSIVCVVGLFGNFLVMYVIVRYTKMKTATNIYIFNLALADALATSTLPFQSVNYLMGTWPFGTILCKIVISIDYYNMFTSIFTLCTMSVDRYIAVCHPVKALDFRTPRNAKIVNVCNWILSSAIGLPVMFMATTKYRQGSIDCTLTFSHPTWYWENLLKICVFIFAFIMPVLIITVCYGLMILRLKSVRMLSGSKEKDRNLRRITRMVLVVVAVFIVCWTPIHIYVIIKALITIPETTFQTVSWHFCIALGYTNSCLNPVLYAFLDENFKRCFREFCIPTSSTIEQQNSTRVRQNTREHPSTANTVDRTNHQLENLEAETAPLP
T1 sequence (P33533 whole entry): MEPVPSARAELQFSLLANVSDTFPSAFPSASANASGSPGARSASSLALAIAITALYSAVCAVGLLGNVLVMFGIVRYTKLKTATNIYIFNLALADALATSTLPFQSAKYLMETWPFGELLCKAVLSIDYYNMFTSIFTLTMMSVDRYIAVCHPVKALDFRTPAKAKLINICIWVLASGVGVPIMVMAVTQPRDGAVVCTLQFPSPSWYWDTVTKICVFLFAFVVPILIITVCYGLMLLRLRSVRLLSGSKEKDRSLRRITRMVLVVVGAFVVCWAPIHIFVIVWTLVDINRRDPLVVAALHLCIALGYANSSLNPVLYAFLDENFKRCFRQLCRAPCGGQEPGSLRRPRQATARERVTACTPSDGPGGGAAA

For the molecule `CCC1C2C(=O)c3ccc(O)cc3C1(C)CCN2CC1CC1` (stereo unspecified), binding in [1] was put at a Kd of 0.014 µM.
With `CN1CC[C@]23c4c5ccc(O)c4O[C@H]2[C@@H](O)C=C[C@H]3[C@H]1C5`, the ED50 in [2] (setting [17]) came to 0.81 µmol/kg.
On to `CC1(c2cccc(O)c2)CCCN(CCc2ccccc2)C1` (racemic), for which the ED50 in experiment [3] amounted to 14.1 µmol/kg. The molecule further came in with an AD50 in experiment [4] of 33.94 µM/kg.
For `C=CCN1CCCC(C)(c2cccc(O)c2)C1` (racemic) the same measures were 418 µmol/kg and 38.83 µM/kg.
In the case of `Br.CN1CCCC(C)(c2cccc(O)c2)C1` (racemic), the ED50 in experiment [3] is 26.9 µmol/kg. The AD50 in [4] is 18.17 µM/kg.
For `CC1(c2cccc(O)c2)CCCN(CC2CC2)C1` (racemic), in that order: 83.5 µmol/kg and 7.5 µM/kg.
With `C=CCN1CCCC(C)(c2cccc(O)c2)C1` (single isomer, unassigned; (+)), the Kd – broadly, the free concentration of one partner at which half of the binding sites on the other are occupied at equilibrium, for simple one-to-one binding – turned out to be 4 µM in [5]; 0.1 µM in experiment [6]; 3.7 µM in experiment [7]; 0.137 µM in [9]; 0.37 µM in [10]. Moreover, the ED50 in [8] was found to be 160.94 µM/kg; in experiment [11] it was 112 µmol/kg.
As to `CC1(c2cccc(O)c2)CCCN(CC2CC2)C1` (single isomer, unassigned; (+)), in [11], the ED50 stood at 139 µmol/kg.
Regarding `CC1(c2cccc(O)c2)CCCN(CCc2ccccc2)C1` (single isomer, unassigned; (-)) [listing 1 of 2 here], the Kd in [5] came to 2.17 µM; in experiment [7] it was 1.39 µM; in experiment [9] it was 0.625 µM; in [10], 0.13 µM; in [12], 0.013 µM. This molecule also came in with an ED50 in experiment [8] of 18.38 µM/kg.
Consider `C=CCN1CCCC(C)(c2cccc(O)c2)C1` (single isomer, unassigned; (-)) [listing 1 of 2 here], for which the Kd is 4 µM in experiment [5]; 1.72 µM in experiment [7]; 0.37 µM in experiment [9]; 0.11 µM in experiment [10]; 0.024 µM in experiment [12]. For the same molecule, the ED50 in experiment [8] was 14.34 µM/kg.
In the case of `CC1(c2cccc(O)c2)CCCN(CC2CC2)C1` (single isomer, unassigned; (-)) [listing 1 of 2 here], the ED50 in [8] (setting [17]) was found to be 12.2 µmol/kg.
Turning to `C=CCN1CCCC(C)(c2cccc(O)c2)C1` (single isomer, unassigned; (-)) [listing 2 of 2 here], the ED50 entry in experiment [13] was “inactive”.
Turning to `CC1(c2cccc(O)c2)CCCN(CC2CC2)C1` (single isomer, unassigned; (-)) [listing 2 of 2 here], in [13], the ED50 entry was “inactive”.
Take `CC1(c2cccc(O)c2)CCCN(CCc2ccccc2)C1` (single isomer, unassigned; (-)) [listing 2 of 2 here]: the ED50 entry in experiment [13] is “inactive”.
Regarding `CN1CCCC(C)(c2cccc(O)c2)C1` (stereo in doubt; (+)-7a), the equilibrium dissociation constant (Kd) in experiment [5] is 15.9 µM; in experiment [7], 19.2 µM; in [9] it was 0.714 µM; in experiment [10], 1 µM; in experiment [12], 0.132 µM. The ED50 turned out to be 41.36 µM/kg in [8] and 101 µmol/kg in [11].
In the case of `CC1(c2cccc(O)c2)CCCN(CCc2ccccc2)C1` (stereo in doubt; (+)-7d), the Kd was 0.588 µM in experiment [5]; 26.3 µM in experiment [7]; 0.179 µM in [9]; 0.0062 µM in experiment [10]; 0.005 µM in experiment [12]. Also, the ED50 in [8] (setting [17]) was 11.5 µmol/kg; in [11], 13.1 µmol/kg.
With `CN1CCCC(C)(c2cccc(O)c2)C1` (stereo in doubt; (-)-7a) [listing 1 of 2 here], the dissociation constant (Kd) in experiment [5] is 30 µM; in experiment [6], 0.114 µM; in experiment [7], 8.33 µM; in experiment [9], 0.625 µM; in [10] it was 1.17 µM. In [8] (setting [17]), the ED50 stood at 25.7 µmol/kg.
On to `CN1CCCC(C)(c2cccc(O)c2)C1` (stereo in doubt; (-)-7a) [listing 2 of 2 here], for which the ED50 entry in experiment [14] was “inactive”.
On to `CCOC(=O)C1(c2ccccc2)CCN(C)CC1` [MEPERIDINE HYDROCHLORIDE], for which the ED50 in [3] came out at 20.2 µmol/kg. Moreover, the AD50 result in [15] is “inactive”.
For `C=CCN1CC[C@]23c4c5ccc(O)c4O[C@H]2[C@@H](O)C=C[C@H]3[C@H]1C5.Cl` [NALORPHINE HYDROCHLORIDE], in experiment [2] (setting [17]), the ED50 turned out to be 1.4 µmol/kg. The same molecule displayed an AD50 in experiment [4] of 0.71 µM/kg.
Regarding `C=CCN1CC[C@]23c4c5ccc(O)c4O[C@H]2[C@@H](O)C=C[C@H]3[C@H]1C5` [NALORPHINE], the ED50 in experiment [2] was 1.4 µM/kg; in experiment [16], 2.04 µmol/kg.

For the origin of these results see ChEMBL document CHEMBL1123470, “N-substituent modulation of opiate agonist/antagonist activity in resolved 3-methyl-3-(m-hydroxyphenyl)piperidines” (J Med Chem, 1986).
